Experimental data taken from PMC4267758 (Journal of molecular biology, 2014).
Entries after “also recorded” stand apart in the source; their conditions may differ. Where two headings read alike, the source gives them in different places. Where no end group is shown, it is not given here. The star is where a group is joined. MTSL = methane thiosulphonate spin label, CC1(C)C=C(CS*)C(C)(C)N1[O]

Tests used:
[1] = tested on: Pyk2-FAT; assay: Sedimentation equilibrium AUC; assay type: binding, human; settings: AUC-SE; for Kd: two site hetero-association model (A+B+B↔ABB), 1:2 Pyk2-FAT to peptide, 20 mM MES, pH 6.2, 4 °C, Monte Carlo error, 500 iterations, confidence level 0.68
Outline: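 Sedimentation equilibrium at 4 °C in 20 mM MES, 50 mM NaCl, pH 6.2. Rotor speeds 18.4, 26.9 and 46k rpm, equilibrium reached at 30, 26 and 18 h. Loading 35–96 μM. Absorbance read at 280 and 230 nm, 0.001 cm radial steps, 20 replicates per point. Global least-squares fit across speeds to the A+B+B↔ABB model.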

[2] = tested on: Pyk2-FAT; assay: Reverse NMR titration: unlabeled Pyk2-FAT added to 15N-labeled paxillin ligand; assay type: binding, human; settings: 1H-15N HSQC/TROSY, ratios up to 1:2, 20 mM MES, pH 6.2
Outline: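 Unlabelled Pyk2-FAT was titrated into a 15N-labelled ligand in 20 mM MES pH 6.2, with 15N-1H HSQC spectra at 600/800 MHz and 305 K. Ligands were an expressed chicken paxillin 139–163 peptide or His-tagged chicken paxillin 133–290. […] Ratios were 1:0.2–1:2.0.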

[3] = tested on: Pyk2-FAT; assay: Co-crystal structure with Pyk2-FAT; assay type: binding, human; settings: PDB 4R32, 3.5 Å, one at H1/H4, one at H2/H3
[4] = tested on: Pyk2-FAT; assay: Isothermal titration calorimetry; assay type: binding, human
Outline: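 Human Pyk2 FAT domain (residues 871–1005) with an N-terminal His6 tag, expressed in E. coli BL21(DE3) and purified by Ni-affinity then gel filtration. The cell held 10 μM protein in 20 mM MES, pH 6.2. The syringe held chicken paxillin LD-motif peptides (100 μM) or the His-tagged paxillin 133–290 fragment (50 μM). Solutions degassed; 2 μl injections, 120 s apart, at 25°C. Ligand-into-buffer heats subtracted. Fits used one-site or two-site sequential models. Run in duplicate.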

[5] = tested on: FAT-like domain from G-protein-coupled receptor kinase-interacting protein 1 (GIT1); settings: ref [41]; cited from earlier work
[6] = tested on: Pyk2-FAT; assay: NMR titration / chemical shift perturbation of 15N-labeled Pyk2-FAT; assay type: binding, human; settings: 15N-HSQC/TROSY titration, Pyk2-FAT:ligand 1:0.2 to 1:2, 20 mM MES, pH 6.2, 305K
Outline: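 15N-labeled Pyk2-FAT (400–500 μM in 20 mM MES, pH 6.2) titrated at 305 K with chicken LD peptides at protein:peptide ratios of 1:0.2 to 1:2. Peptide stocks were in dialysis buffer, pH readjusted to 6.2. 15N-HSQC spectra recorded at 600/800 MHz. Weighted shift Δav = [(ΔH² + (ΔN/5)²)/2]^1/2. For PRE, MTSL-labeled peptides were added at 1:0.2 and Iox/Ired taken after ascorbate reduction.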

[7] = tested on: Pyk2-FAT; assay: H/D exchange NMR of Pyk2-FAT complexes; design: species or system human; settings: H/D exchange in D2O, fast 15N-HSQC, up to 10 h
Outline: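 15N-labelled Pyk2-FAT complexes (400–500 μM, 20 mM MES pH 6.2) were lyophilized and rehydrated in D2O. FAST 1H-15N HSQC spectra were recorded at intervals up to 10 h at 305 K. HSQC spectra in H2O before and after exchange checked structural integrity.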

[8] = tested on: FAK-FAT; settings: ref [39] (b5), [39], [40]; cited from earlier work
[9] = tested on: Pyk2-FAT; assay: Steady-state 1H-15N heteronuclear NOE; design: species or system human; settings: 600 MHz, 305 K; relative to free Pyk2-FAT, loop regions
Outline: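 Steady-state 1H-15N heteronuclear NOE was measured at 600 MHz, 305 K on 15N-labelled Pyk2-FAT, free and bound to LD-motif peptide. Protein was at 400–500 μM in 20 mM MES pH 6.2. NOE values were taken as peak-intensity ratios of 1H-saturated to unsaturated spectra.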

[10] = tested on: Pyk2-FAT; assay: Paramagnetic relaxation enhancement; assay type: binding, human; settings: PRE, MTSL-labeled peptide, Pyk2-FAT:peptide 1:0.2, 20 mM MES, pH 6.2
Outline: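 Single-cysteine peptide variants in 20 mM phosphate pH 7.2 were reacted with fivefold molar excess MTSL for 8 h at room temperature. They were HPLC-repurified, lyophilized and redissolved in 20 mM MES pH 6.2, then added to uniformly 15N-labelled Pyk2-FAT. The reduced reference used fivefold molar excess ascorbic acid for 1 h. Per-residue Iox/Ired peak-intensity ratios were computed, excluding prolines and overlapped peaks.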

Substance | global free energy difference between first and second sites (ΔGAB and ΔGABB) ([1]; 1:2 stoichiometry, two-site hetero-association model) | Delta G, single site (1:1) ([1]; single site hetero-association model, T = 277.149994K, RT = 0.551kcal/mol) | Delta G, first binding site (1:2) ([1]; two site hetero-association model, first site, T = 277.149994K, RT = 0.551kcal/mol) | Delta G, second binding site (both occupied) ([1]; two site hetero-association model, second site, T = 277.149994K, RT = 0.551kcal/mol) | Kd ([1]; read-out: KAB (first site), 1:2 stoichiometry) | Kd ([1]; read-out: KABB (second site), 1:2 stoichiometry) | effect of unlabeled Pyk2-FAT on resonances of 15N-labeled ligand [2] | peptide molecules bound per Pyk2-FAT in crystal [3] | relative binding at H1/H4 and H2/H3 sites of Pyk2-FAT ([4]; discussion statement, H1/H4 versus H2/H3) | affinity preference for H2/H3 site over H1/H4 site of Pyk2-FAT ([4]; from ITC and AUC studies) | binding site on GIT1 FAT-like domain [5] | binding sites / site preference on Pyk2-FAT by NMR [6] | amide H/D exchange protection of Pyk2-FAT in complex [7] | preferred binding site on FAK-FAT [8] | steady-state 1H-15N NOE of Pyk2-FAT amides upon ligand binding [9] | H2/H3 residues of Pyk2-FAT affected by spin-labeled peptide [10]
LD2: paxillin derived peptide LD2 (chicken paxillin; residues 139–163), chemically synthesized (GSNLSELDRLLLELNAVQHNPPSGF) | -3.18 kJ/mol | -31.8 kJ/mol | -31.2 kJ/mol | -28 kJ/mol | 1.32 ± 0.02 µM | 5.3 ± 0.12 µM | most of the LD2 resonances were broadened beyond detection | two LD2 peptides bind to one molecule of Pyk2-FAT | binds to both H1/H4 and H2/H3 sites of Pyk2-FAT equally well | 5 fold | located exclusively at the H1/H4 surface | H2/H3 is the stronger binding site | residues from H2/H3 and H1/H4 were protected even after 10 hrs | specifically recognizes the H1/H4 site of FAK-FAT; also recorded: preferentially binds to the helices H1 and H4 interface (H1/H4) site | significantly increased relative to free Pyk2-FAT | –
LD2MTSL: methane thiosulphonate (MTSL)-derivatized LD2 peptide (GSNLSELDRLLLELNAVC(MTSL)HNPPSGF) | – | – | – | – | – | – | – | – | – | – | – | – | – | – | – | residues from H2/H3 disappeared or showed reduced intensity
